Source: ChEMBL document CHEMBL4622933, “Targeting the TS dimer interface in bifunctional Cryptosporidium hominis TS-DHFR from parasitic protozoa: Virtual screening identifies novel TS allosteric inhibitors” (Bioorg Med Chem Lett, 2020)
Active and inactive are the calls of the source. The calls are words filed in the database; no cut-off is given here.

What was measured:
[1] = tested on: Cryptosporidium hominis; experiment: Inhibition of Cryptosporidium hominis thymidylate synthase assessed as H2F formation at 500 uM preincubated for 30 mins followed by addition of radiolabelled CH2H4F and dUMP by HPLC-coupled flow scintillation analysis relative to control
Outline: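 Bifunctional C. hominis TS-DHFR is preincubated with compound for 30 min, then dUMP and radiolabelled CH2H4F are added to start the reaction. TS turnover of CH2H4F to H2F is followed by HPLC with radioactivity flow detection, and results are expressed as % inhibition.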

[2] = Inhibition of Cryptosporidium hominis thymidylate synthase assessed as H2F formation preincubated for 30 mins followed by addition of radiolabelled CH2H4F and inactive dUMP by HPLC-coupled flow scintillation analysis
[3] = Selectivity index, ratio of inhibition of human TS to inhibition of Cryptosporidium hominis thymidylate synthase-dihydrofolate reductase
[4] = molecular target: Thymidylate synthase (TS) (Homo sapiens, UniProt P04818); experiment: Inhibition of human TS at 500 uM relative to control; details: human thymidylate synthase enzyme (single protein)
Sequence of Thymidylate synthase (TS) (P04818 whole entry): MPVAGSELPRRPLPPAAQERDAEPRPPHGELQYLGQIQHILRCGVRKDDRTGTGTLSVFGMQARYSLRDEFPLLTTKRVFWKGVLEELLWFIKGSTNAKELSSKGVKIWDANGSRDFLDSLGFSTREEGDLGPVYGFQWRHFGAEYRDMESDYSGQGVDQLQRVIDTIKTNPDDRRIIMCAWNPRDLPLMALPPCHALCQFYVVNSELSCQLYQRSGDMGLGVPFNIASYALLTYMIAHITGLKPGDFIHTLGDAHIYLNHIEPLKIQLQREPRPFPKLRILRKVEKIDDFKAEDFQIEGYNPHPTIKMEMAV
Outline: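 Human TS enzyme is incubated with compound in the absence of dUMP, then TS activity is measured.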

[5] = tested on: Cryptosporidium hominis; experiment: Inhibition of Cryptosporidium hominis dihydrofolate reductase assessed as H4F formation at 500 uM preincubated for 30 mins followed by addition of radiolabelled H2F and dUMP by HPLC-coupled flow scintillation analysis relative to control
Outline: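 DHFR activity of bifunctional C. hominis TS-DHFR uses a radiometric assay. Conversion of radiolabelled H2F to H4F is followed by HPLC, and % inhibition is reported. The assay is run as a counter-screen for compound aggregation and nonspecific effects.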

[6] = Inhibition of Cryptosporidium hominis thymidylate synthase assessed as H2F formation preincubated for 30 mins followed by addition of radiolabelled CH2H4F and active dUMP by HPLC-coupled flow scintillation analysis

inhibition [1]	SMILES	other results
20%	COc1cc(C(C)=O)ccc1OCC(O)CNCc1ccc2c(c1)OCO2 (centres undefined)	–
inactive	O=C(O)CCC(=O)Nc1ccc(S(=O)(=O)Nc2ccc(C(F)(F)F)cc2)cc1	–
7%	OC(CNCc1ccc2c(c1)OCO2)COc1ccc(F)cc1 (centres undefined)	–
< 5%	COc1ccc(Cn2c(=O)c3[nH]cnc3n(-c3cccc([S+](C)[O-])c3)c2=O)cc1 (centres undefined)	–
inactive	CCOC(=O)CNC(=O)CSc1nc2ccccc2c(=O)[nH]1	–
55%	Cc1ccc(OCC(O)CNCc2ccc3c(c2)OCO3)cc1C (centres undefined)	–
< 5%	COc1cc(C(=O)O)ccc1OCC(O)CNCc1ccc2c(c1)OCO2 (centres undefined)	–
55%	CC(=O)c1ccc(OCC(O)CNCc2ccc3c(c2)OCO3)cc1 (centres undefined)	–
inactive	CC(C)(CC(=O)O)CC(=O)NCc1c(Cl)cccc1Oc1ccccc1	–
83%	OC(CNCc1ccc2c(c1)OCO2)COc1ccc(Cl)c(Cl)c1 (centres undefined)	inhibition [5]: 60%
< 5%	COc1ccccc1OCC(O)CNCc1ccc2c(c1)OCO2 (centres undefined)	–
46%	COc1cc(NC(=O)NCc2cccnc2)cc(C(F)(F)F)c1	–

More lines, now with the values behind:

SMILES	inhibition [1]	other results
Cc1ccccc1-n1c(=O)n(Cc2ccc(C(=O)O)cc2)c(=O)c2[nH]cnc21	< 5%	–
Cc1ccc(C)c(OCC(O)CNCc2ccc3c(c2)OCO3)c1C (centres undefined)	48%	–
OC(CNCc1ccc2c(c1)OCO2)COc1ccc(Br)cc1 (centres undefined)	26%	–
Cc1cc(Cl)cc(Br)c1OCC(O)CNCc1ccc2c(c1)OCO2 (centres undefined)	83%	IC50 [2]: 172 µM; Ratio [3]: 2; inhibition at 500 µM [4]: 50%; inhibition [5]: 19%; IC50 [6]: 304 µM
OC(CNCc1ccc2c(c1)OCO2)COc1ccc(-c2csnn2)cc1 (centres undefined)	76%	inhibition [5]: 6%
OC(CNCc1ccc2c(c1)OCO2)CSc1cccs1 (centres undefined)	43%	–
OC(CNCc1ccc2c(c1)OCO2)COc1ccc(-c2ccccc2)cc1 (centres undefined)	87%	inhibition [5]: 26%
OC(CNCc1ccc2c(c1)OCO2)CSc1ccccc1 (centres undefined)	34%	–
CCCCNC1N=C(c2ccccc2)c2ccccc2N(C)C1=O (centres undefined)	15%	–
